Measured values of several laboratories.
Protocols differ between the studies behind these lines.
Target: Serine/threonine-protein kinase PAK 1 (PAK1, Homo sapiens, UniProt Q13153)

| SMILES | assay | conditions | remaining binding [%] |
| --- | --- | --- | --- |
| c1cncc(-c2cccc(Nc3nccc(NC4CCCCC4)n3)c2)c1 | binding, competition with immobilised ligand | 10 µM | 85 |
| O=C(c1ccc(Nc2nccc(-c3cc4ccccc4s3)n2)cc1)N1CCC(N2CCCC2)CC1 | binding, competition with immobilised ligand | 1 µM | 80 |
| CN(C)c1ncnc(-c2ccc3nc(Nc4cc(CN5CCN(C(=O)CC(F)(F)F)CC5)ccn4)[nH]c3c2)c1Cl | cell-free assay, competition with immobilised ligand | 1 µM | 100 |
| O=C(NCC1CCOCC1)c1n[nH]cc1NC(=O)c1c(F)cccc1F | binding, competition with immobilised ligand | 1 µM | 100 |
| Cc1cnn2ncc(-c3ccnc(N(C)C)n3)c2c1 | binding | 1 µM | 71 |
| CNC(=O)[C@@H]1CC[C@@H](n2c(-c3ccc4cnccc4c3)nc3ccc(C(=O)NCc4cccc(C(N)=O)c4)cc32)C1 | binding, competition with immobilised ligand | 1 µM | 100 |
| CN(C)C(=O)Cn1cc(-c2nc(C3(c4ccc(-c5cnc(N)nc5)cc4)CC3)no2)cn1 | cell-free assay, competition with immobilised ligand | 1 µM | 100 |
| COc1cnc(Nc2cccc(S(N)(=O)=O)c2)nc1N1CCN(c2ccccc2)CC1 | binding, competition with immobilised ligand | 1 µM | 99 |
| CN(C)c1nccc(-c2cnn3ncccc23)n1 | binding | 1 µM | 100 |
| NS(=O)(=O)c1cc(NC(=O)Cc2ccccc2)ccc1Oc1cccc(Cl)c1 | cell-free assay, competition with immobilised ligand | 1 µM | 88 |
| CCN1CCN(Cc2ccc(C(=O)Nc3ccc(C)c(Oc4ccc5c(c4)CC(=O)N5)c3)cc2C(F)(F)F)CC1 | binding, competition with immobilised ligand | 1 µM | 100 |
| O=C(c1ccc(Nc2ncc(Cl)c(-c3ccc(Cl)s3)n2)cc1)N1CCC(N2CCCC2)CC1 | binding, competition with immobilised ligand | 1 µM | 68 |
| C[C@@H]1CCN(c2nccc(-c3cnn4ncccc34)n2)C1 | binding | 1 µM | 100 |
| C[C@@H]1CN(c2ccc3ncc(-c4ccc5[nH]nc(C6CC6)c5c4)n3n2)C[C@H](C)O1 | binding, competition with immobilised ligand | 0.5 µM | 98 |
| CN(C)c1nccc(-c2cnc3ncccn23)n1 | binding | 1 µM | 91 |
| CO[C@@H](C)c1c(Nc2ccc([C@H](N(C)C(=O)C3CCS(=O)(=O)CC3)C(F)(F)F)cc2)cnc2cc(Cl)nn12 | cell-free assay, competition with immobilised ligand | 1 µM | 74 |
| O=C(NCCCN1CCOCC1)c1ccc(Nc2nccc(-c3cc4ccccc4s3)n2)cc1 | binding, competition with immobilised ligand | 1 µM | 84 |
| CO[C@H]1CC[C@H](CNc2ccc(S(=O)(=O)NC(=O)c3ccc(N4CCN(CC5=C(c6ccc(Cl)cc6)CC(C)(C)CC5)CC4)cc3Oc3cnc4[nH]ccc4c3)cc2[N+](=O)[O-])CC1 | cell-free assay, competition with immobilised ligand | 1 µM | 78 |
| COc1ncc2cc3ccccc3nc2c1C#N | cell-free assay, competition with immobilised ligand | 5 µM | 97 |
| N[C@H]1CCN(c2nccc(-c3cnn4ncccc34)n2)C1 | binding | 1 µM | 100 |
| COc1cc(-c2cn(C3CCc4c(F)cccc4N(CC(F)(F)F)C3=O)nn2)ccc1-n1cnc(C)c1 (stereo not drawn) | cell-free assay, competition with immobilised ligand | 1 µM | 93 |
| Nc1ncc2c(n1)-c1c([nH]c3ccc(C#CC4CC4)cc13)CCCC2 | binding, competition with immobilised ligand | 1 µM | 83 |
| Cc1nc(C2CCN(C(=O)c3ccc(OC(F)(F)F)cc3N)CC2)c2ncc(N3CCN(C)CC3)cc2n1 | cell-free assay, competition with immobilised ligand | 1 µM | 100 |
| CN(C)c1ncc(F)c(-c2cnn3ncccc23)n1 | binding | 1 µM | 87 |
